Experimental data from article PMC10693930 (Biochemistry, 2023).

What was measured:
Assay type in all cases: biochemical
K46A SaPC [1] = target: T1, K46A SaPC (Staphylococcus aureus, UniProt A0A0H3JRU9, K46A); assay: Pyruvate carboxylation assay
K411A SaPC [2] = target: T2, K411A SaPC (Staphylococcus aureus, UniProt A0A0H3JRU9, K411A); assay: Pyruvate carboxylation assay
E418A SaPC [3] = target: T3, E418A SaPC (Staphylococcus aureus, UniProt A0A0H3JRU9, E418A); assay: Pyruvate carboxylation assay; details: up to 4 mM acetyl-CoA and 30 mM CoA
WT SaPC [4] = target: T4, WT SaPC (Staphylococcus aureus, UniProt A0A0H3JRU9); assay: ADP phosphorylation assay
WT SaPC [5] = target: T4, WT SaPC; assay: Pyruvate carboxylation assay; details: for EC50: Ka (apparent activation constant)
K411A SaPC [6] = target: T2, K411A SaPC; assay: ADP phosphorylation assay
R21A SaPC [7] = target: T5, R21A SaPC (Staphylococcus aureus, UniProt A0A0H3JRU9, R21A); assay: Pyruvate carboxylation assay
E418A SaPC [8] = target: T3, E418A SaPC; assay: Pyruvate carboxylation inhibition assay with CT domain inhibitors
R21A SaPC [9] = target: T5, R21A SaPC; assay: as above; details: 2.5 mM acetyl-CoA vs none
WT SaPC [10] = target: T4, WT SaPC; assay: Pyruvate carboxylation inhibition assay with CT domain inhibitors
Outline: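 WT SaPC (5 μg/mL) was pre-incubated with inhibitor and acetyl-CoA, and the reaction was started with 10× substrate mix (final 25 mM NaHCO3, 2.5 mM ATP, 12 mM pyruvate). MDH-coupled (10 U/mL MDH, 0.12 mM NADH); change in A340 monitored. Inhibitor 0–1 mM or 0–50 mM by compound. MDH-only controls. Triplicate; SD of three trials.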

K46A SaPC [11] = target: T1, K46A SaPC; assay: Pyruvate carboxylation inhibition assay with CT domain inhibitors; details: 2.5 mM acetyl-CoA vs none
[12] = Acyl-CoA + 20 mM L-aspartate, Table 1

Compound: CC(C)(COP(=O)(O)OP(=O)(O)OC[C@H]1O[C@@H](n2cnc3c(N)ncnc32)[C@H](O)[C@@H]1OP(=O)(O)O)[C@@H](O)C(=O)NCCC(=O)NCCS [CoA]
- EC50 (K46A SaPC [1]): 1500 ± 100 µM
- EC50 (K411A SaPC [2]): 100 ± 4.8 µM
- activation of pyruvate carboxylation (E418A SaPC [3]): unresponsive to activation
- EC50 (WT SaPC [4]): 320 ± 30 µM
- h (Hill coefficient) (WT SaPC [5]; [12]): 1.8 ± 0.2
- h (Hill coefficient) (WT SaPC [5]; Acyl-CoA alone, Table 1): 1.4 ± 0.2
- EC50 (WT SaPC [5]; [12]): 130 ± 10 µM
- EC50 (WT SaPC [5]; WT SaPC, Table 2 series): 49 ± 7 µM
- increase of apparent Ka in the presence of L-aspartate (WT SaPC [5]; WT SaPC, 20 mM L-aspartate vs none): ~ 4 fold
- EC50 (K411A SaPC [6]): 420 ± 30 µM
- EC50 (R21A SaPC [7]): 1800 ± 53 µM

Compound: O=C(O)C(=O)O [oxalate]
- inhibition of pyruvate carboxylation (E418A SaPC [8]): inhibited
- change of inhibition in the presence of acetyl-CoA (E418A SaPC [8]; 500 μM acetyl-CoA): unchanged
- increase in the IC50 for oxalate inhibition (R21A SaPC [9]): 8 fold
- change of potency in the presence of acetyl-CoA (WT SaPC [10]; SaPC, CT domain inhibitors): significantly reduced potency
- increase in the IC50 for oxalate inhibition (WT SaPC [10]; WT SaPC, acetyl-CoA at ~7 times the Ka value (10 μM, Figure 6C)): ~ 6 fold
- increase in the IC50 for oxalate inhibition (WT SaPC [10]; WT SaPC, in the presence of CoA (500 μM, Figure 6B)): ~ 13 fold
- change of the IC50 for oxalate inhibition (WT SaPC [10]; WT SaPC, in the presence of L-aspartate (5 mM, Figure 6B)): did not alter
- increase in the IC50 for oxalate inhibition (WT SaPC [10]; WT SaPC, saturating acetyl-CoA vs none): > 20 fold
- increase in the IC50 for oxalate inhibition (K46A SaPC [11]): 8 fold
